Measured values reported in ChEMBL document CHEMBL1148923, “Novel cassane and cleistanthane diterpenes from Myrospermum frutescens: absolute stereochemistry of the cassane diterpene series” (J Nat Prod, 2004).

Assays:
[1] = tested on: Trypanosoma cruzi; assay: Antitrypanosomal activity against extracellular Trypanosoma cruzi Tulahuen clone C4; type: functional, organism-based
[2] = tested on: Vero; assay: Cytotoxicity against african green monkey Vero cells after 4 hrs by MTT assay; type: cell-based; conditions: Chlorocebus sabaeus
How it was run: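 Adherent Vero cells were treated with compound and incubated 4 h at 37°. Viability was read from MTT reduction in an ELISA reader at 570 nm.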

[3] = tested on: Trypanosoma cruzi; assay: Antitrypanosomal activity against intracellular Trypanosoma cruzi Tulahuen clone C4 assessed as cleavage of […]; type: functional, organism-based
How it was run: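 Transgenic T. cruzi (Tulahuen strain, clone C4) expressing β-galactosidase were exposed to added compound. Growth of the intracellular form was read as cleavage of chlorophenol red-β-D-galactoside (CPRG) at 570 nm.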

Compound | IC50 [1] [µM] | IC50 [3] [µM] | IC50 [2] [µM]
C[C@]1(CO)CCC[C@]2(C)[C@H]3CC(=O)[C@@]4(C)[C@@H]([C@@H]3CC[C@@H]12)[C@@H]4CO | – | – | 433
C=CC1=C(C)[C@@H]2CC(=O)[C@H]3[C@](C)(COC(C)=O)CCC[C@]3(C)[C@H]2CC1 | 17.7 | 79.1 | 238
CC(=O)OC[C@]1(C)CCC[C@]2(C)[C@H]3CCC(C=O)=C(C)[C@@H]3CC(=O)[C@@H]12 | 40.4 | 61.4 | 416
C=CC1=C(C)[C@@H]2C[C@@H](O)[C@H]3[C@](C)(COC(C)=O)CCC[C@]3(C)[C@H]2CC1 | 11 | – | –
C=C[C@@]1(O)CC[C@H]2[C@@H](C[C@@H](O)[C@H]3[C@](C)(COC(C)=O)CCC[C@]23C)C1=C | 16 | – | –
CO[C@@]12C[C@H]3[C@@H]([C@@H](O)[C@@H](OC(C)=O)[C@H]4[C@](C)(COC(C)=O)CCC[C@]34C)[C@@H](C)C1=CC(=O)O2 [CHAGRESLACTONE] | 75 | – | 225
CC(=O)OC[C@H]1[C@@H]2[C@@H]3CC[C@H]4[C@@](C)(CO)CCC[C@]4(C)[C@H]3CC(=O)[C@@]21C [CHAGRESNONE] | 56.9 | 95.5 | 448

Now from value to molecule, other results behind:

IC50 [1] [µM] | IC50 [3] [µM] | Compound | IC50 [2] [µM]
48 | – | C=CC1=C(C)[C@@H]2CC[C@H]3[C@](C)(CO)CCC[C@]3(C)[C@H]2CC1 | –
56.7 | 76.5 | C=CC1=C(C)[C@@H]2C[C@@H](OC(C)=O)[C@H]3[C@](C)(CO)CCC[C@]3(C)[C@H]2CC1 | 178
– | 16 | C=CC1=C(C)[C@@H]2C[C@@H](O)[C@H]3[C@](C)(CO)CCC[C@]3(C)[C@H]2CC1 | –
38.8 | 76 | C=CC1=C(CO)[C@@H]2C[C@@H](O)[C@H]3[C@](C)(COC(C)=O)CCC[C@]3(C)[C@H]2CC1 [CHAGRESNOL] | 156
